Results as given in ChEMBL document CHEMBL1806442, “Synthesis of novel alkyltriazole tagged pyrido[2,3-d]pyrimidine derivatives and their anticancer activity” (Eur J Med Chem, 2011).
In brackets after ≈: the same amount, converted by molar mass.

Key:
Assay type in all cases: functional, cell-based
U-937 = test: Cytotoxicity against human U937 cells after 24 hrs by MTT assay; conditions: U-937, 24 h
Method in brief: (§1)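 Cells kept in RPMI-1640 with 10% heat-inactivated FBS, 1 mM NaHCO3, 2 mM L-glutamine and 100 units/ml antibiotic. Seeded at 2 × 10^4 per well in 0.1 ml, left overnight, then given graded compound from DMSO stocks for 24 h. MTT added for a further 3 h at 37 °C, formazan dissolved in DMSO and read at 570 nm. Percent viability inhibition taken against untreated control; IC50 from linear regression.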

THP-1 = test: Cytotoxicity against human THP1 cells after 24 hrs by MTT assay; conditions: THP-1, 24 h; method in brief: as §1
COLO 205 = test: Cytotoxicity against human COLO205 cells after 24 hrs by MTT assay; conditions: COLO 205, 24 h; method in brief: as §1

SMILES	IC50 (U-937) [µg/mL]	IC50 (THP-1) [µg/mL]	IC50 (COLO 205) [µg/mL]
CCCCCCc1nc2nc(-c3ccccc3)cc(C(F)(F)F)c2c(=O)n1Cc1cn(CCC(F)(F)C(F)(F)C(F)(F)C(F)(F)C(F)(F)C(F)(F)F)nn1	7.56 (≈ 9.42 µM)	> 200	132 (≈ 165 µM)
COc1cc([C@@H]2c3cc4c(cc3[C@@H](O[C@@H]3O[C@@H]5CO[C@@H](C)O[C@H]5[C@H](O)[C@H]3O)[C@H]3COC(=O)[C@H]23)OCO4)cc(OC)c1O [ETOPOSIDE]	17.9 (≈ 30.5 µM)	2.16 (≈ 3.67 µM)	7.24 (≈ 12.3 µM)
CCCCCCCCCCn1cc(Cn2cnc3nc(-c4ccccc4)cc(C(F)(F)F)c3c2=O)nn1	8.16 (≈ 15.9 µM)	16.9 (≈ 33 µM)	19.2 (≈ 37.6 µM)
CCCCCCc1nc2nc(-c3ccccc3)cc(C(F)(F)F)c2c(=O)n1Cc1cn(CCC(F)(F)C(F)(F)C(F)(F)C(F)(F)C(F)(F)C(F)(F)C(F)(F)C(F)(F)F)nn1	> 200	> 200	> 200
O=c1c2c(C(F)(F)F)cc(-c3ccccc3)nc2ncn1Cc1cn(CCC(F)(F)C(F)(F)C(F)(F)C(F)(F)C(F)(F)C(F)(F)C(F)(F)C(F)(F)F)nn1	> 200	79.1 (≈ 96.7 µM)	163 (≈ 199 µM)
Cc1nc2nc(-c3ccccc3)cc(C(F)(F)F)c2c(=O)n1Cc1cn(CCC(F)(F)C(F)(F)C(F)(F)C(F)(F)C(F)(F)C(F)(F)C(F)(F)C(F)(F)F)nn1	124 (≈ 149 µM)	> 200	> 200
CC(C)c1nc2nc(-c3ccccc3)cc(C(F)(F)F)c2c(=O)n1Cc1cn(CCC(F)(F)C(F)(F)C(F)(F)C(F)(F)C(F)(F)C(F)(F)C(F)(F)C(F)(F)F)nn1	8.35 (≈ 9.7 µM)	142 (≈ 165 µM)	> 200
Cc1nc2nc(-c3ccccc3)cc(C(F)(F)F)c2c(=O)n1Cc1cn(CCC(F)(F)C(F)(F)C(F)(F)C(F)(F)C(F)(F)C(F)(F)F)nn1	> 200	> 200	> 200
CCc1nc2nc(-c3ccccc3)cc(C(F)(F)F)c2c(=O)n1Cc1cn(CCC(F)(F)C(F)(F)C(F)(F)C(F)(F)C(F)(F)C(F)(F)C(F)(F)C(F)(F)F)nn1	> 200	> 200	> 200
CCCCCCCCCCn1cc(Cn2c(C)nc3nc(-c4ccccc4)cc(C(F)(F)F)c3c2=O)nn1	6.2 (≈ 11.8 µM)	11.3 (≈ 21.4 µM)	15 (≈ 28.5 µM)
Cc1nc2nc(-c3ccccc3)cc(C(F)(F)F)c2c(=O)n1Cc1cn(-c2ccccc2)nn1	> 200	> 200	> 200
CCc1nc(OCc2cn(CCC(F)(F)C(F)(F)C(F)(F)C(F)(F)C(F)(F)C(F)(F)F)nn2)c2c(C(F)(F)F)cc(-c3ccccc3)nc2n1	9.22 (≈ 12.4 µM)	> 200	> 200
Cc1nc(OCc2cn(CCC(F)(F)C(F)(F)C(F)(F)C(F)(F)C(F)(F)C(F)(F)C(F)(F)C(F)(F)F)nn2)c2c(C(F)(F)F)cc(-c3ccccc3)nc2n1	22.4 (≈ 26.9 µM)	107 (≈ 129 µM)	> 200
FC(F)(F)c1cc(-c2ccccc2)nc2nc(-c3ccccc3)nc(OCc3cn(CCC(F)(F)C(F)(F)C(F)(F)C(F)(F)C(F)(F)C(F)(F)C(F)(F)C(F)(F)F)nn3)c12	44.4 (≈ 49.6 µM)	> 200	> 200
CCc1nc2nc(-c3ccccc3)cc(C(F)(F)F)c2c(=O)n1Cc1cn(CCC(F)(F)C(F)(F)C(F)(F)C(F)(F)C(F)(F)C(F)(F)F)nn1	> 200	> 200	> 200
CCCCCCCCCCn1cc(Cn2c(CC)nc3nc(-c4ccccc4)cc(C(F)(F)F)c3c2=O)nn1	17.8 (≈ 33 µM)	82.6 (≈ 153 µM)	> 200
